# Compound activity: PubChem, several laboratories
# A selection: hits, their analogues and other compounds. The true share with any hit is near 11%.
# S1P1 ag-PAM: agonists and agonism potentiators of human S1P1 receptor | P21453 | S1P1 CRE-bla cells, forskolin, beta-lactamase FRET, potentiator mode; S1P1 agonist co-added at EC20, 2 nM; 100% = saturating reference agonist, 0% = basal | activation, % at 9.5 µM | 0.57% of 56,000 active;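 active = activation above a cutoff set at the mean activation of all tested compounds plus 3 SD, cut at about 54% in these data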;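 note: forskolin at 4 µM as EC80 and the EC20 agonist is SEW2871; 100% = SEW2871 at its EC100 plus forskolin at EC80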
# D1 mod: D1 dopamine receptor (human) allosteric modulation. 5.9% of 58,000 active. HEK293 D1, CRE-luciferase, dopamine EC30 potentiation; actives deviate in either direction. B-score at 10 µM;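 active = luminescence count or its row- and column-corrected plate score outside the 99.7% band of the plate's sample wells, on either side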
# M1 antagonist: M1 muscarinic receptor (rat) antagonism; P08482; CHO-M1 cells, Fluo-4 calcium, ACh EC80 antagonist mode; hits give low values; B-score at 10 µM; 3.4% of 64,000 active; AID 628;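 active = calcium fluorescence response, raw or row-and-column corrected B-score, differing from the plate sample mean either way at a set confidence level, mostly lower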
# TNAP act mid DEA: activators of human TNAP at intermediate phosphate acceptor; AID 813; activation factor at 20 µM; purified TNAP, CDP-star luminescence, 100 mM DEA, 30 min; hits give high values; scale: 0 levamisole-inhibited, 1 vehicle-only enzyme; P05186; 64,000 tested, under 10 active;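 active = activation factor of at least 2 at 20 µM, relative to controls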
# S1P3 ag: S1P3 (human) receptor agonism; Q99500; S1P3 NFAT-BLA reporter cells, FRET ratio; relative to 1 µM S1P, basal subtracted; activation, % at 4.5 µM; 0.1% of 60,000 active;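 active = activation above the screen-wide mean plus 3 SD, cut at about 4.5% in these data, passing the limit was not always enough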
#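 material = human S1P3 NFAT-BLA reporter CHO cells | schedule = 4 h compound at 37 °C, 2 h substrate at RT | measured by = fluorescent BLA substrate, ex 405 nm, em 460/535 nm ratio | controls = 1 µM S1P reference | replication = primary once, confirmation triplicate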
# M1 agonist: agonists of M1 muscarinic receptor | B-score at 10 µM | AID 626 | CHO-M1 cells, Fluo-4 calcium fluorescence, agonist mode; hits give high values | 3% of 64,000 active;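 active = fluorescence rise, raw or as B-score row- and column-corrected plate score, outside the 99.7% band of its plate's samples, either direction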
# M1 agonist conf: rat M1 muscarinic agonism, confirmation; shares compounds with M1 agonist; CHO-M1 cells, Fluo-4 calcium fluorescence, agonist mode; actives lie on both sides; fluorescence change (max-min) at 10 µM; 19% of 1,700 active;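 active = fluorescence change differs from the solvent-only DMSO control mean at a set confidence level in both duplicate runs; inconclusive = differs from solvent-only control mean in just one of two runs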;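 note: an EC20 dose of acetylcholine follows compound addition during the same imaging run; raw fluorescence intensity difference in instrument units with no normalization to controls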
# M4 ag counter: counter-screen for M1 agonists: activity at rat M4 receptor. AID 1741. 9% of 1,700 active. CHO M4/Gqi5 cells, Fluo-4 calcium fluorescence, agonist mode; actives lie on both sides. shares compounds with M1 agonist. fluorescence change (max-min) at 10 µM;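 active = fluorescence change differing from the plate's solvent-only control wells at 99.7% confidence in both duplicates, whether higher or lower; inconclusive = differs from solvent controls in only one of two duplicates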
# Target sequence (P08485 whole entry, looked up): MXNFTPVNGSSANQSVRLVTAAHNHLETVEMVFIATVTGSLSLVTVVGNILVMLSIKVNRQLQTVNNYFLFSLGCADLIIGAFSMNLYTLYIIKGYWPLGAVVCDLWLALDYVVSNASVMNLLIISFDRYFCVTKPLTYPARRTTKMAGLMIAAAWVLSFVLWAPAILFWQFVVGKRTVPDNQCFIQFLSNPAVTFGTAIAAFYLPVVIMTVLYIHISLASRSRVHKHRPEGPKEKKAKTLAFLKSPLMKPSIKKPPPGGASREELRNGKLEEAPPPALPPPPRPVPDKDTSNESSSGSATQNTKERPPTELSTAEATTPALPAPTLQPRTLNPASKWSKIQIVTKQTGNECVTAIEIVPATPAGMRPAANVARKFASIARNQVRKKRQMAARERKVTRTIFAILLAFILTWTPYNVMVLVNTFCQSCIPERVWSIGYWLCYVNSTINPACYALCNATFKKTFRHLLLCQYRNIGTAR
# * marks the source's active call; other numbers are inactive results; ? = inconclusive; nt = no result shown.
SMILES,S1P1 ag-PAM,D1 mod,M1 antagonist,TNAP act mid DEA,S1P3 ag,M1 agonist,M1 agonist conf,M4 ag counter
CCOc1ccc(C2C=C(c3ccc(C)cc3)Nc3ncnn32)cc1 (stereo not given),12.6,-0.585,-0.857,1,-1.0,5.48*,129*,?
Cc1cccc(N2CCN(c3nc4ccccc4n4cnnc34)CC2)c1C,-21.4,0.479,0.357*,0.9,-0.7,0.59,nt,nt
CC1CCN(Cc2ccc(-c3nn[nH]n3)cc2)CC1,-48.2,-0.0208,-0.00603,0.9,-1.2,0.0221,nt,nt
O=C(Nc1ccccc1)NC1(C(=O)NCCCN2CCOCC2)CCCCC1,14.6,0.157,1.11,1,-1.0,4.01*,?,-58.1
COc1ccc(OC(C)C(=O)N2CCN(c3ccccn3)CC2)cc1 (stereo not given),-1.9,-0.136,0.0823,0.8,-1.0,-0.428,nt,nt
COc1ccc(CCNc2oc(COc3ccc(Br)cc3)nc2C#N)cc1OC,nt,nt,-0.376,0.9,nt,4.87*,-23.5*,-71.5*
Cc1ccc(C)c(N2CCN(C(=O)CCCOc3cc(=O)n(C)c4ccccc34)CC2)c1,-45.6,-1.88,-0.933,1,-0.9,5.85*,-18,-23.3
COc1ccc(C2C(=O)N(CCc3ccccc3)CC(=O)N2C2CCCC2)cc1 (stereo not given),nt,0.59,0.677,0.9,nt,-0.548,nt,nt
CCCN1CCN(CCCNC(=O)Cn2nc(-c3ccc(Cl)cc3)ccc2=O)CC1,9.1,-0.291,-0.622,0.9,0.1,0.302,nt,nt
CCOC(=O)c1c(N)n(CCOC(=O)c2cccs2)c2nc3ccccc3nc12,-11.1,0.776,-1.03,0.9,-0.4,9.76*,-2.54,-36.5
N=c1oc2c3c4c(cc2cc1C(=O)Nc1ccccc1)CCCN4CCC3,48.6,nt,-15.1*,0.9,0.4,221*,3358*,2806*
Cc1ccccc1NC(=O)CSc1nc(N)c(C#N)cc1C#N,-26.3,1.09,0.329,1,-1.4,0.0707,nt,nt
CCN=C(NCC)SC1CC(=O)N(c2cccc(OCC)c2)C1=O (stereo not given),-19.4,-0.911,-2.6*,0.9,-0.4,13.9*,-3.61,-22.4
CCn1c(=O)c(C(=O)Nc2cccnc2)c(O)c2ccccc21,1.3,0.836,-0.2,0.9,-0.7,-0.0484,nt,nt
O=C(c1cccc2ccccc12)N1CCC(N2CCN(c3ccccc3)CC2)CC1,7.7,-1.13,0.53,0.9,-3.2,-0.309,nt,nt
COc1ccc(-c2cc(C(F)(F)F)nc(N3CCCCCC3)n2)cc1,nt,nt,0.235,0.9,nt,4.59*,-3.58,?
O=C(c1ccc(Br)cc1)N1CCN(S(=O)(=O)c2ccccc2)CC1,2.9,0.872,-0.645,0.8,-1.2,0.373,nt,nt
CN(C)/C=N/c1c(C#N)cnn1-c1ncnc2sc(-c3ccccc3)cc12,-30.2,1.03,-0.216,0.9,-0.3,0.146,nt,nt
Cc1ccc2oc(=O)c3cc(C(=O)N4CCN(c5ncccn5)CC4)sc3c2c1,-16.2,1.2,0.652,0.9,-0.7,1.35,nt,nt
O=C(Nc1ccc(S(=O)(=O)N2CCc3ccccc3C2)cc1)C1CCCO1 (stereo not given),50.0,0.299,-0.0488,0.9,-1.1,-0.103,nt,nt
CCOc1ccc(CCNC(=O)CN(C)S(=O)(=O)c2cccc3nsnc23)cc1OCC,6.8,0.664,-0.918,0.9,-0.2,-0.46,nt,nt
CN(C(=O)c1cnc(N2CCN(c3ncccn3)CC2)c2ccccc12)c1ccc(Cl)cc1,-0.6,-0.625,-0.759,0.9,-0.9,5.32*,-16.1,?
Cc1c(OC(=O)CNC(=O)OC(C)(C)C)ccc2c3c(c(=O)oc12)CCC3,-3.8,1.92,-0.346,1,0.0,2.41*,0.275,-23
Cc1nn(Cc2ccc(C(=O)NC(C)(C)C)o2)c(C)c1Br,30.5,-0.595,-1.89,1,-0.3,3.92*,16.8,-15.3
CCNC(=O)NCCc1c[nH]c2ccc(Cl)cc12,-7.5,-0.0525,0.296,0.8,-0.6,0.914,nt,nt
SMILES,S1P1 ag-PAM,D1 mod,M1 antagonist,TNAP act mid DEA,S1P3 ag,M1 agonist,M1 agonist conf,M4 ag counter
COc1ccc(-c2csc(N(CCCN3CCOCC3)C(=O)c3ccco3)n2)cc1,8.2,nt,-1.13,0.9,-0.4,8.81*,-1.49,-38.9
COc1cc(Nc2cc(C)nc3ncnn23)cc(OC)c1OC,-19.7,0.602,-0.684,0.9,-0.1,4.45*,?,-35.8
COc1ccc(S(=O)(=O)Cc2ccc(C(=O)NCCc3ccc(S(N)(=O)=O)cc3)o2)cc1,-13.2,0.0773,-0.612,0.8,0.1,3.8*,?,-58.9
CCCc1cc(=O)oc2c(CN3CCCC3)c(O)ccc12,-12.6,-1.32,0.204,1,-5.4,0.762,nt,nt
COc1ccc(N2CCN(CCNC(=O)CCS(=O)(=O)c3cccc4nsnc34)CC2)cc1,nt,0.0384,-0.229,0.9,nt,0.422,nt,nt
Cc1csc(NC(=O)c2sc3nc(-c4cccs4)ccc3c2N)n1,nt,-2.84*,-1.29,0.8,-1.0,54.1*,?,?
Cn1nc(C(=O)N2CCN(S(=O)(=O)c3ccccc3)CC2)c2ccccc2c1=O,-4.3,-0.0896,-0.296,0.9,-0.8,-0.0704,nt,nt
Cc1c(CNC(=O)c2cnn3c2NC(c2ccc(Br)cc2)CC3C(F)(F)F)cnn1C (stereo not given),nt,0.334,0.453,1,-0.5,0.946,nt,nt
O=C(COc1ccc(Cl)cc1)N1CCN(c2ncccn2)CC1,-5.3,0.798,0.00383,1,-0.4,0.101,nt,nt
COc1cc2c(cc1OC)C(=NCCC(=O)O)NC(C)(C)C2,9.0,-0.0351,0.803,0.9,-0.2,-0.246,nt,nt
CCOC(=O)N1CCN(C(=O)c2nn(-c3cc(OC)cc(OC)c3)c(=O)c3ccccc23)CC1,-14.9,-1.73,0.38,0.9,64.3,6.36*,-2.25,?
CCOC(=O)CC(N)c1ccc(OC)cc1 (stereo not given),nt,-0.34,-0.0363,0.9,nt,-0.385,nt,nt
O=C(c1cnc(N2CCN(c3ncccn3)CC2)c2ccccc12)N1CCN(c2ncccn2)CC1,2.1,-0.344,-1.25,0.9,-0.5,11.2*,-13.7,-27.7
COc1ccc(C2C=C(c3ccccc3)Nc3ncnn32)cc1 (stereo not given),-12.9,-0.0277,-0.485,1,0.5,9.71*,85.6*,69.9
CCCCN1c2cc(C)c(O)cc2C(C(=O)OCC)C1C (stereo not given),23.8,0.536,-0.0403,0.9,-1.1,0.54,nt,nt
Cc1ccc(Cn2c(NCCCn3ccnc3)nc3c2c(=O)n(C)c(=O)n3C)cc1,3.5,3.09,0.014,1,-0.7,-0.00454,nt,nt
O=C(c1nc(-c2ccccc2)n(-c2ccccc2)n1)N1CCN(S(=O)(=O)c2ccccc2)CC1,1.7,-0.39,-3.78*,1,1.1,3.84*,-8.01,?
CCSc1nsc(SCC)c1C(N)=O,nt,0.874,0.0151,1,nt,0.494,nt,nt
